{
  "source": "ChEMBL document CHEMBL4765486",
  "about": "“Novel Nonsecosteroidal Vitamin D Receptor Modulator Combined with Gemcitabine Enhances Pancreatic Cancer Therapy through Remodeling of the Tumor Microenvironment” (J Med Chem, 2021)",
  "key": {"DSL-6A/C1 [1]": {"tested_on": "DSL-6A/C1", "assay": "Potentiation of gemcitabine-induced antitumor activity against luciferase-tagged rat DSL-6A/C1 cells and GFP-tagged LTC-14 cells co-inoculated in orthotropic xenograft BALB/c nude mouse model of pancreatic cancer assessed as reduction in tumor volume at 500 ug/kg, ip administered once every 3 days for 12 days coadministered with gemcitabine at 100 mg/kg and measured after 3 days post last dose by IVIS optical imaging analysis", "assay_type": "functional, organism-based", "details": "dose 500.0 µg/kg, time 12.0 day", "procedure,_shortened": "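DSL-6A/C1-luci and LTC-14-GFP cells were co-inoculated orthotopically into the pancreas of nude mice, n=5 per group. Treatment began 7 days after grafting (methods) or 14 days (text). Gemcitabine 100 mg/kg ip every 3 days, alone or with compound 500 μg/kg or calcipotriol 60 μg/kg in ethanol/polyoxyethylene castor oil/saline (1:1:18), for 12 days. Tumour growth was followed by bioluminescence imaging.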"}, "LTC-14 [2]": {"tested_on": "LTC-14", "assay": "Inhibition of rat LTC-14 cells activation assessed decrease in TGF-beta1 induced Acta2 mRNA expression at 0.5 uM incubated for 24 hrs by q-PCR analysis", "assay_type": "functional, cell-based", "procedure,_shortened": "(§1)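 Immortalized rat PSC line LTC-14, about 1×10^5 cells per well, was grown 24 h at 37 °C in 5% CO2. Cells then received compound (0.5 μM) plus TGF-β1 for 24 h; TGF-β1 is stated as 0.5 ng/mL in the text and 5 ng/mL in the methods. Col1a1 and Acta2 mRNA were measured by RT-qPCR. Mean ± SD versus TGF-β1 alone.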"}, "LTC-14 [3]": {"tested_on": "LTC-14", "assay": "Inhibition of rat LTC-14 cells activation assessed as inhibition of PDGFA mRNA expression at 0.5 uM treated under conditioned media of DSL-6A/C1 cells for 24 hrs by q-PCR analysis", "assay_type": "functional, cell-based", "procedure,_shortened": "(§2)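 LTC-14 PSCs were exposed for 24 h to conditioned medium from rat DSL-6A/C1 cancer cells containing compound at 0.5 μM. Pdgfa, Pdgfb, Fgf2, Hgf and Periodin mRNA were quantified by RT-qPCR. Three repeats, mean ± SD versus CM alone.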"}, "LTC-14 [4]": {"tested_on": "LTC-14", "assay": "Inhibition of rat LTC-14 cells interaction with DSL-6A/C1 cells in conditioned media assessed as inhibition of PDGF-A protein expression at 0.5 uM measured after 24 hrs by Western blot analysis", "assay_type": "functional, cell-based", "procedure,_shortened": "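LTC-14 cells were treated for 24 h with DSL-6A/C1 conditioned medium plus compound (0.5 μM). Proteins were separated on 10% SDS-PAGE, transferred to PVDF and probed with rabbit anti-PDGF-A or anti-POSTN, with β-actin as loading reference.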"}, "[5]": {"biological_target": "T1, Vitamin D3 receptor (Homo sapiens) (UniProt P11473)", "T1 sequence (whole entry)": "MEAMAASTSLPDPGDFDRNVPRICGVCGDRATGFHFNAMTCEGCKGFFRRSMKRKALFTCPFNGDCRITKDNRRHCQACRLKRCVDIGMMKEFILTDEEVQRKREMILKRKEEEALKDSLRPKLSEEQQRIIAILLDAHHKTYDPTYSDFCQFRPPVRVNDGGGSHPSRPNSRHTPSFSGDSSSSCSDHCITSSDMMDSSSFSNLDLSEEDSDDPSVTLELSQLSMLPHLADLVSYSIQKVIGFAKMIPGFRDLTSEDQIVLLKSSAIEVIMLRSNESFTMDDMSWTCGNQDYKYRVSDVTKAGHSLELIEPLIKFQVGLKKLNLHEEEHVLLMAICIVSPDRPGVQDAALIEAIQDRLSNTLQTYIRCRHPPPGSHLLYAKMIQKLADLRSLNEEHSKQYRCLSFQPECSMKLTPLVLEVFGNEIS", "assay": "Binding affinity to VDR (unknown origin) at 1 uM by fluorescence polarization assay relative to calcipotriol", "details": "filed as agonist", "procedure,_shortened": "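PolarScreen VDR competitor fluorescence polarization assay with compounds at 1 μM in triplicate. Read-out used 535 nm excitation and 590 nm emission filters.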"}, "[6]": {"assay": "Cytotoxicity against rat LTC-14 cells assessed as reduction in cell proliferation incubated for 24 hrs by MTT assay", "assay_type": "cell-based", "details": "LTC-14, 24 h"}, "LTC-14 [7]": {"tested_on": "LTC-14", "assay": "Inhibition of rat LTC-14 cell activation assessed decrease in TGF-beta1 induced Colla1 mRNA expression at 0.5 uM incubated for 24 hrs by q-PCR analysis", "assay_type": "functional", "procedure,_shortened": "as §1"}, "DSL-6A/C1 [8]": {"tested_on": "DSL-6A/C1", "assay": "Potentiation of gemcitabine-induced antitumor activity against luciferase-tagged rat DSL-6A/C1 cells and GFP-tagged LTC-14 cells co-inoculated in orthotropic xenograft BALB/c nude mouse model of pancreatic cancer assessed as decrease in density of tumor tissue at 500 ug/kg, ip administered once every 3 days for 12 days coadministered with gemcitabine at 100 mg/kg and measured after 3 days post last dose by hematoxylin and eosin staining based assay", "assay_type": "functional, organism-based", "details": "dose 500.0 µg/kg, time 12.0 day", "procedure,_shortened": "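In the same orthotopic co-inoculation model, mice received gemcitabine 100 mg/kg ip every 3 days plus compound 500 μg/kg ip for 12 days. Animals were sacrificed 3 days after the last dose. Pancreatic tumour sections were stained with H&E for tissue structure and with Masson's trichrome for collagen deposition, imaged at ×100.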"}, "DSL-6A/C1 [9]": {"tested_on": "DSL-6A/C1", "assay": "Antiproliferative activity against rat DSL-6A/C1 cells assessed as reduction in cell viability at 0.5 uM incubated for 24 hrs compound treated LTC-14-CM cells by MTT assay", "assay_type": "functional, cell-based", "procedure,_shortened": "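LTC-14 PSCs were pretreated with compound for 24 h. Their collected supernatant was used to culture DSL-6A/C1 cells, and proliferation was read by MTT: 4 h incubation with MTT (5 mg/mL stock), absorbance at 570 nm. Run in triplicate, compared with untreated PSC-CM.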"}, "LTC-14 [10]": {"tested_on": "LTC-14", "assay": "Inhibition of rat LTC-14 cells activation assessed as inhibition of Periodin-mRNA expression at 0.5 uM treated under conditioned media of DSL-6A/C1 cells for 24 hrs by q-PCR analysis", "assay_type": "functional, cell-based", "procedure,_shortened": "as §2"}},
  "note": "Calls of active or inactive are those of the source. Unless noted, the calls are words filed in the database; no cut-off is given here.",
  "data": [
    {"smiles": "CCn1cc(C(CC)(CC)c2ccc(OCC(C)O)c(C)c2)cc1C(=O)NCCN1CCN(C)CC1", "note": "(stereo not given)", "values": [
      {"measurement": "TGI", "setting": "DSL-6A/C1 [1]", "value": "Active"},
      {"measurement": "inhibition", "setting": "LTC-14 [2]", "value": "Active"},
      {"measurement": "inhibition", "setting": "LTC-14 [3]", "value": "Active"},
      {"measurement": "inhibition", "setting": "LTC-14 [4]", "value": "Active"},
      {"measurement": "RBA", "setting": "[5]", "value": 89, "unit": "%"},
      {"measurement": "IC50", "setting": "[6]", "value": "> 10", "unit": "µM"},
      {"measurement": "inhibition", "setting": "LTC-14 [7]", "value": "Active"},
      {"measurement": "Activity", "setting": "DSL-6A/C1 [8]", "value": "Active"},
      {"measurement": "Activity", "setting": "DSL-6A/C1 [9]", "value": "Active"},
      {"measurement": "inhibition", "setting": "LTC-14 [10]", "value": "Active"}
    ]}
  ]
}
